Source: ChEMBL document CHEMBL3600304, “Gageopeptins A and B, new inhibitors of zoospore motility of the phytopathogen Phytophthora capsici from a marine-derived bacterium Bacillus sp. 109GGC020” (Bioorg Med Chem Lett, 2015)
Converted amounts (≈) assume the structure as drawn. The source made the active and inactive calls. The calls are words filed in the database; no cut-off is given here. Where a SMILES comes first, the peptide text is derived from it.

Key:
Staphylococcus aureus = test: Antibacterial activity against Staphylococcus aureus by broth dilution assay; type: functional
Summary of the method: (§1)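 Broth dilution assay for the minimum growth-inhibitory concentration against Gram-positive and Gram-negative bacteria and fungi. Each organism was cultured under its own growth conditions.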

Bacillus subtilis = test: Antibacterial activity against Bacillus subtilis by broth dilution assay; type: functional; summary of the method: as §1
Salmonella typhi = test: Antibacterial activity against Salmonella typhi by broth dilution assay; type: functional, Salmonella enterica subsp. enterica serovar Typhi; settings: Salmonella enterica
Summary of the method: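 Broth dilution test giving the minimum concentration that inhibits growth, run against Gram-positive and Gram-negative bacteria. Growth conditions were kept specific to each organism during culture.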

Pseudomonas aeruginosa = test: Antibacterial activity against Pseudomonas aeruginosa by broth dilution assay; type: functional; summary of the method: as §1
Phytophthora capsici [1] = test: Inhibition of Phytophthora capsici zoospore motility at 5 ug/ml by homogeneous solution method; type: functional, organism-based; settings: TDE = time-dependent effect
Phytophthora capsici [2] = test: Inhibition of Phytophthora capsici zoospore motility after 15 to 60 mins by homogeneous solution method; type: functional, organism-based
Phytophthora capsici [3] = test: Inhibition of Phytophthora capsici zoospore motility at 1 ug/ml after 15 to 60 mins by homogeneous solution method; type: functional, organism-based
Phytophthora capsici [4] = test: Induction of Phytophthora capsici zoospore lytic activity at 1 ug/ml after 5 to 60 mins by homogeneous solution method; type: functional, organism-based
Phytophthora capsici [5] = test: Induction of Phytophthora capsici zoospore lytic activity at 10 ug/ml after 60 mins by homogeneous solution method; type: functional, organism-based
Phytophthora capsici [6] = test: Induction of Phytophthora capsici zoospore lytic activity at 50 ug/ml after 30 mins by homogeneous solution method; type: functional, organism-based
Rhizoctonia solani = test: Antifungal activity against Rhizoctonia solani by broth dilution assay; type: functional; summary of the method: as §1
Colletotrichum acutatum = test: Antifungal activity against Colletotrichum acutatum by broth dilution assay; type: functional; summary of the method: as §1
Botrytis cinerea = test: Antifungal activity against Botrytis cinerea by broth dilution assay; type: functional; summary of the method: as §1
Phytophthora capsici [7] = test: Inhibition of Phytophthora capsici zoospore motility at 500 ug/ml after 15 to 60 mins by homogeneous solution method; type: functional, organism-based
Phytophthora capsici [8] = test: Induction of Phytophthora capsici zoospore lytic activity at 500 ug/ml after 5 to 60 mins by homogeneous solution method; type: functional, organism-based

CC[C@H]1OC(=O)[C@H](C)[C@@H](O[C@H]2C[C@@](C)(OC)[C@@H](O)[C@H](C)O2)[C@H](C)[C@@H](O[C@@H]2O[C@H](C)C[C@H](N(C)C)[C@H]2O)[C@](C)(O)C[C@@H](C)CN(C)[C@H](C)[C@@H](O)[C@]1(C)O [AZITHROMYCIN]
MIC (Staphylococcus aureus): 2 µg/mL (≈ 2.67 µM)
MIC (Bacillus subtilis): 2 µg/mL (≈ 2.67 µM)
MIC (Salmonella typhi): 2 µg/mL (≈ 2.67 µM)
MIC (Pseudomonas aeruginosa): 2 µg/mL (≈ 2.67 µM)

CCC(C)CC(C)CCCCCCCC[C@@H]1CC(=O)N[C@@H](CCC(=O)O)C(=O)N[C@@H](C(C)C)C(=O)N[C@@H](CC(C)C)C(=O)N[C@@H](C)C(=O)N[C@@H](CC(=O)O)C(=O)N[C@@H](CC(C)C)C(=O)N[C@@H](CC(C)C)C(=O)O1 (stereo partly drawn) (HELM PEPTIDE1{E.V.L.A.D.L.L}|CHEM1{[CCC(C)CC(C)CCCCCCCC[C@H](CC(=O)[*:1])O[*:2]]}$PEPTIDE1,CHEM1,1:R1-1:R1|PEPTIDE1,CHEM1,7:R2-1:R2$$$V2.0)
inhibition (Phytophthora capsici [1]): tde
IC50 (Phytophthora capsici [2]): 1 µg/mL (≈ 0.965 µM)
inhibition (Phytophthora capsici [2]): Dose-dependent effect
inhibition (Phytophthora capsici [3]): Active
Activity (Phytophthora capsici [4]): Active
Activity (Phytophthora capsici [5]): Active
Activity (Phytophthora capsici [6]): Active
MIC (Rhizoctonia solani): 4 µg/mL (≈ 3.86 µM)
MIC (Colletotrichum acutatum): 8 µg/mL (≈ 7.72 µM)
MIC (Botrytis cinerea): 4 µg/mL (≈ 3.86 µM)
MIC (Staphylococcus aureus): 16 µg/mL (≈ 15.4 µM)
MIC (Bacillus subtilis): 16 µg/mL (≈ 15.4 µM)
MIC (Salmonella typhi): 16 µg/mL (≈ 15.4 µM)
MIC (Pseudomonas aeruginosa): 16 µg/mL (≈ 15.4 µM)

C[C@@H]1[C@H](O)[C@@H](C)/C=C/C=C/C=C/C=C/C=C/C=C/C=C/[C@H](O[C@@H]2O[C@H](C)[C@@H](O)[C@H](N)[C@@H]2O)C[C@@H]2O[C@](O)(C[C@@H](O)C[C@@H](O)[C@H](O)CC[C@@H](O)C[C@@H](O)CC(=O)O[C@H]1C)C[C@H](O)[C@H]2C(=O)O [AMPHOTERICIN B]
MIC (Rhizoctonia solani): 1 µg/mL (≈ 1.08 µM)
MIC (Colletotrichum acutatum): 1 µg/mL (≈ 1.08 µM)
MIC (Botrytis cinerea): 1 µg/mL (≈ 1.08 µM)

CCC(C)CCCCCCCCCC[C@@H]1CC(=O)N[C@@H](CCC(=O)O)C(=O)N[C@@H](C(C)C)C(=O)N[C@@H](CC(C)C)C(=O)N[C@@H](C)C(=O)N[C@@H](CC(=O)O)C(=O)N[C@@H](CC(C)C)C(=O)N[C@@H](CC(C)C)C(=O)O1 (stereo partly drawn) (HELM PEPTIDE1{E.V.L.A.D.L.L}|CHEM1{[CCC(C)CCCCCCCCCC[C@H](CC(=O)[*:1])O[*:2]]}$PEPTIDE1,CHEM1,1:R1-1:R1|PEPTIDE1,CHEM1,7:R2-1:R2$$$V2.0)
inhibition (Phytophthora capsici [1]): tde
IC50 (Phytophthora capsici [2]): 400 µg/mL (≈ 391 µM)
inhibition (Phytophthora capsici [2]): Dose-dependent effect
inhibition (Phytophthora capsici [7]): Active
Activity (Phytophthora capsici [8]): inactive
MIC (Rhizoctonia solani): 8 µg/mL (≈ 7.83 µM)
MIC (Colletotrichum acutatum): 8 µg/mL (≈ 7.83 µM)
MIC (Botrytis cinerea): 8 µg/mL (≈ 7.83 µM)
MIC (Staphylococcus aureus): 16 µg/mL (≈ 15.7 µM)
MIC (Bacillus subtilis): 32 µg/mL (≈ 31.3 µM)
MIC (Salmonella typhi): 32 µg/mL (≈ 31.3 µM)
MIC (Pseudomonas aeruginosa): 16 µg/mL (≈ 15.7 µM)
